ChEMBL document CHEMBL1811757, “Discovery of naturally occurring aurones that are potent allosteric inhibitors of hepatitis C virus RNA-dependent RNA polymerase” (J Med Chem, 2011)

Test system: not listed separately
Assay: Inhibition of HCV genotype 1b J4 N-terminal His-tagged NS5Bdelta21 polymerase expressed in Escherichia coli C41(DE3) assessed as amount of double-stranded RNA synthesis
Parameters: species or system Hepatitis C virus isolate HC-J4
Conditions: not given

Row | SMILES | IC50 [µM]
1 | O=C1/C(=C/c2cccc(O)c2)Oc2cc(O)ccc21 | > 20
2 | CCCCc1ccc(/C=C2\Oc3cc(O)cc(O)c3C2=O)cc1 | 2.5
3 | O=C1/C(=C/c2cccc(O)c2)Oc2cccc(O)c21 | > 20
4 | COc1ccc(/C=C2\Oc3cc(O)cc(O)c3C2=O)c(OC)c1OC | > 20
5 | CC(C)(C)c1ccc(/C=C2\Oc3cccc(O)c3C2=O)cc1 | > 20
6 | COc1ccc(/C=C2\Oc3cccc(O)c3C2=O)c(OC)c1 | 9.7
7 | O=C1/C(=C/c2ccc(F)cc2)Oc2cc(O)cc(O)c21 | 11.2
8 | O=C1/C(=C/c2ccccc2O)Oc2cc(O)ccc21 | > 20
9 | CCCCn1cc(/C=C2\Oc3cc(O)cc(O)c3C2=O)c2ccccc21 | 2.2
10 | COc1cccc(/C=C2\Oc3cc(O)cc(O)c3C2=O)c1OC | > 20
11 | Cc1ccc(/C=C2\Oc3cccc(O)c3C2=O)c(C)c1 | 5.8
12 | O=C1/C(=C/c2ccccc2O)Oc2cccc(O)c21 | 11.1
13 | O=C1/C(=C/c2ccc(N3CCOCC3)cc2)Oc2cc(O)cc(O)c21 | 11.4
14 | O=C1/C(=C/c2ccc(C3CCCCC3)cc2)Oc2cc(OCc3ccccc3)cc(OCc3ccccc3)c21 | > 20
15 | O=C1/C(=C/c2ccc(O)c(O)c2)Oc2cc(O)cc(O)c21 [AUREUSIDIN] | 5.4
16 | COc1cc(OC)c2c(c1)O/C(=C\c1ccc(C)cc1C)C2=O | > 20
17 | COc1cc(OC)c(/C=C2\Oc3cccc(O)c3C2=O)c(OC)c1 | > 20
18 | O=C1/C(=C/c2ccc(C3CCCCC3)cc2)Oc2cc(O)cc(O)c21 | 2.3
19 | COc1cc(OC)c2c(c1)O/C(=C\c1cccc(O)c1)C2=O | > 20
20 | CCc1ccc(/C=C2\Oc3cc(O)cc(O)c3C2=O)cc1 | 3.6
21 | CC(C)c1ccc(/C=C2\Oc3cccc(O)c3C2=O)cc1 | > 20

Test system: Hepatitis C virus isolate HC-J4
Assay: Inhibition of HCV genotype 1b J4 N-terminal His-tagged NS5Bdelta21 polymerase expressed in Escherichia coli C41(DE3) assessed as amount of double-stranded RNA synthesis at 20 uM
Conditions: not given

Row | SMILES | inhibition [%]
22 | O=C1/C(=C/c2cccc(O)c2)Oc2cc(O)ccc21 | 10
23 | CCCCc1ccc(/C=C2\Oc3cc(O)cc(O)c3C2=O)cc1 | 93
24 | O=C1/C(=C/c2cccc(O)c2)Oc2cccc(O)c21 | 37
25 | COc1ccc(/C=C2\Oc3cc(O)cc(O)c3C2=O)c(OC)c1OC | 50
26 | CC(C)(C)c1ccc(/C=C2\Oc3cccc(O)c3C2=O)cc1 | 60.8
27 | COc1ccc(/C=C2\Oc3cccc(O)c3C2=O)c(OC)c1 | 75
28 | O=C1/C(=C/c2ccc(F)cc2)Oc2cc(O)cc(O)c21 | 80
29 | O=C1/C(=C/c2ccccc2O)Oc2cc(O)ccc21 | 18
30 | CCCCn1cc(/C=C2\Oc3cc(O)cc(O)c3C2=O)c2ccccc21 | 95
31 | COc1cccc(/C=C2\Oc3cc(O)cc(O)c3C2=O)c1OC | 74
32 | Cc1ccc(/C=C2\Oc3cccc(O)c3C2=O)c(C)c1 | 64
33 | O=C1/C(=C/c2ccccc2O)Oc2cccc(O)c21 | 56
34 | O=C1/C(=C/c2ccc(N3CCOCC3)cc2)Oc2cc(O)cc(O)c21 | 66
35 | O=C1/C(=C/c2ccc(C3CCCCC3)cc2)Oc2cc(OCc3ccccc3)cc(OCc3ccccc3)c21 | 3
36 | O=C1/C(=C/c2ccc(O)c(O)c2)Oc2cc(O)cc(O)c21 [AUREUSIDIN] | 85
37 | COc1cc(OC)c2c(c1)O/C(=C\c1ccc(C)cc1C)C2=O | 14
38 | COc1cc(OC)c(/C=C2\Oc3cccc(O)c3C2=O)c(OC)c1 | 52
39 | O=C1/C(=C/c2ccc(C3CCCCC3)cc2)Oc2cc(O)cc(O)c21 | 92
40 | COc1cc(OC)c2c(c1)O/C(=C\c1cccc(O)c1)C2=O | 11
41 | CCc1ccc(/C=C2\Oc3cc(O)cc(O)c3C2=O)cc1 | 79
42 | CC(C)c1ccc(/C=C2\Oc3cccc(O)c3C2=O)cc1 | 29.9

Test system: Huh-7
Assay: Cytotoxicity against human HuH7 cells up to 512 uM after 72 hrs by MTT assay
Assay type: cell-based
Conditions: huh-7, 72 h
Outline: (§1)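 Cells trypsinized in exponential growth and plated at 2000 (HuH7) or 1000 (HEK293) per well. Allowed to attach 96 h at 37°C, 5% CO2. Drug diluted in medium with 1% DMSO final, then 72 h at 37°C, 5% CO2. Viability read by MTT colorimetric assay.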

Row | SMILES | Activity
43 | O=C1/C(=C/c2cccc(O)c2)Oc2cc(O)ccc21 | Non-toxic
44 | CCCCc1ccc(/C=C2\Oc3cc(O)cc(O)c3C2=O)cc1 | Non-toxic
45 | O=C1/C(=C/c2cccc(O)c2)Oc2cccc(O)c21 | Non-toxic
46 | COc1ccc(/C=C2\Oc3cc(O)cc(O)c3C2=O)c(OC)c1OC | Non-toxic
47 | CC(C)(C)c1ccc(/C=C2\Oc3cccc(O)c3C2=O)cc1 | Non-toxic
48 | COc1ccc(/C=C2\Oc3cccc(O)c3C2=O)c(OC)c1 | Non-toxic
49 | O=C1/C(=C/c2ccc(F)cc2)Oc2cc(O)cc(O)c21 | Non-toxic
50 | O=C1/C(=C/c2ccccc2O)Oc2cc(O)ccc21 | Non-toxic
51 | CCCCn1cc(/C=C2\Oc3cc(O)cc(O)c3C2=O)c2ccccc21 | Non-toxic
52 | COc1cccc(/C=C2\Oc3cc(O)cc(O)c3C2=O)c1OC | Non-toxic
53 | Cc1ccc(/C=C2\Oc3cccc(O)c3C2=O)c(C)c1 | Non-toxic
54 | O=C1/C(=C/c2ccccc2O)Oc2cccc(O)c21 | Non-toxic
55 | O=C1/C(=C/c2ccc(N3CCOCC3)cc2)Oc2cc(O)cc(O)c21 | Non-toxic
56 | O=C1/C(=C/c2ccc(C3CCCCC3)cc2)Oc2cc(OCc3ccccc3)cc(OCc3ccccc3)c21 | Non-toxic
57 | COc1cc(OC)c2c(c1)O/C(=C\c1ccc(C)cc1C)C2=O | Non-toxic
58 | COc1cc(OC)c(/C=C2\Oc3cccc(O)c3C2=O)c(OC)c1 | Non-toxic
59 | O=C1/C(=C/c2ccc(C3CCCCC3)cc2)Oc2cc(O)cc(O)c21 | Non-toxic
60 | COc1cc(OC)c2c(c1)O/C(=C\c1cccc(O)c1)C2=O | Non-toxic
61 | CCc1ccc(/C=C2\Oc3cc(O)cc(O)c3C2=O)cc1 | Non-toxic
62 | CC(C)c1ccc(/C=C2\Oc3cccc(O)c3C2=O)cc1 | Non-toxic

Test system: HEK293
Assay: Cytotoxicity against human HEK293 cells up to 512 uM after 72 hrs by MTT assay
Assay type: cell-based
Conditions: hek293, 72 h
Outline: as §1

Row | SMILES | Activity
63 | O=C1/C(=C/c2cccc(O)c2)Oc2cc(O)ccc21 | Non-toxic
64 | CCCCc1ccc(/C=C2\Oc3cc(O)cc(O)c3C2=O)cc1 | Non-toxic
65 | O=C1/C(=C/c2cccc(O)c2)Oc2cccc(O)c21 | Non-toxic
66 | COc1ccc(/C=C2\Oc3cc(O)cc(O)c3C2=O)c(OC)c1OC | Non-toxic
67 | CC(C)(C)c1ccc(/C=C2\Oc3cccc(O)c3C2=O)cc1 | Non-toxic
68 | COc1ccc(/C=C2\Oc3cccc(O)c3C2=O)c(OC)c1 | Non-toxic
69 | O=C1/C(=C/c2ccc(F)cc2)Oc2cc(O)cc(O)c21 | Non-toxic
70 | O=C1/C(=C/c2ccccc2O)Oc2cc(O)ccc21 | Non-toxic
71 | CCCCn1cc(/C=C2\Oc3cc(O)cc(O)c3C2=O)c2ccccc21 | Non-toxic
72 | COc1cccc(/C=C2\Oc3cc(O)cc(O)c3C2=O)c1OC | Non-toxic
73 | Cc1ccc(/C=C2\Oc3cccc(O)c3C2=O)c(C)c1 | Non-toxic
74 | O=C1/C(=C/c2ccccc2O)Oc2cccc(O)c21 | Non-toxic
75 | O=C1/C(=C/c2ccc(N3CCOCC3)cc2)Oc2cc(O)cc(O)c21 | Non-toxic
76 | O=C1/C(=C/c2ccc(C3CCCCC3)cc2)Oc2cc(OCc3ccccc3)cc(OCc3ccccc3)c21 | Non-toxic
77 | COc1cc(OC)c2c(c1)O/C(=C\c1ccc(C)cc1C)C2=O | Non-toxic
78 | COc1cc(OC)c(/C=C2\Oc3cccc(O)c3C2=O)c(OC)c1 | Non-toxic
79 | O=C1/C(=C/c2ccc(C3CCCCC3)cc2)Oc2cc(O)cc(O)c21 | Non-toxic
80 | COc1cc(OC)c2c(c1)O/C(=C\c1cccc(O)c1)C2=O | Non-toxic
81 | CCc1ccc(/C=C2\Oc3cc(O)cc(O)c3C2=O)cc1 | Non-toxic
82 | CC(C)c1ccc(/C=C2\Oc3cccc(O)c3C2=O)cc1 | Non-toxic
